Columns and labels:
[1] = Metabolic stability in human liver microsomes assessed as compound remaining at 10 uM after 1 hr in presence of NADPH; type: ADME; conditions: read-out: Stability
In short: (§1)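 Liver microsomes (rat or human) incubated with compound and NADPH for 1 h; percent of parent remaining. Table footnote gives 10 μM compound, 1 mM NADPH, 1 mg/mL protein; text gives 1 μM substrate, 1 mg/mL protein.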

[2] = Metabolic stability in rat liver microsomes assessed as compound remaining at 10 uM after 1 hr in presence of NADPH; type: ADME; conditions: read-out: Stability; in short: as §1
Liver microsome [3] = test: Drug metabolism in rat liver microsomes assessed as 3-(trifluoromethyl)-benzenesulfonamide level after 1 hr in presence of NADPH; type: ADME
Liver microsome [4] = test: Drug metabolism in human liver microsomes assessed as 3-(trifluoromethyl)-benzenesulfonamide level after 1 hr in presence of NADPH; type: ADME
[5] = biological target: T1, Voltage-dependent N-type calcium channel subunit alpha-1B (Homo sapiens, UniProt Q00975); test: Inhibition of Cav2.2-mediated calcium influx in HEK cells by FLIPR assay; type: cell-based, HEK293
In short: (§2)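 Cav2.2 calcium-influx FLIPR assay; compounds screened for percent inhibition at single concentration, active ones titrated for IC50; values averaged over n ≥ 3.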
Target sequence in this assay (Q00975 whole entry): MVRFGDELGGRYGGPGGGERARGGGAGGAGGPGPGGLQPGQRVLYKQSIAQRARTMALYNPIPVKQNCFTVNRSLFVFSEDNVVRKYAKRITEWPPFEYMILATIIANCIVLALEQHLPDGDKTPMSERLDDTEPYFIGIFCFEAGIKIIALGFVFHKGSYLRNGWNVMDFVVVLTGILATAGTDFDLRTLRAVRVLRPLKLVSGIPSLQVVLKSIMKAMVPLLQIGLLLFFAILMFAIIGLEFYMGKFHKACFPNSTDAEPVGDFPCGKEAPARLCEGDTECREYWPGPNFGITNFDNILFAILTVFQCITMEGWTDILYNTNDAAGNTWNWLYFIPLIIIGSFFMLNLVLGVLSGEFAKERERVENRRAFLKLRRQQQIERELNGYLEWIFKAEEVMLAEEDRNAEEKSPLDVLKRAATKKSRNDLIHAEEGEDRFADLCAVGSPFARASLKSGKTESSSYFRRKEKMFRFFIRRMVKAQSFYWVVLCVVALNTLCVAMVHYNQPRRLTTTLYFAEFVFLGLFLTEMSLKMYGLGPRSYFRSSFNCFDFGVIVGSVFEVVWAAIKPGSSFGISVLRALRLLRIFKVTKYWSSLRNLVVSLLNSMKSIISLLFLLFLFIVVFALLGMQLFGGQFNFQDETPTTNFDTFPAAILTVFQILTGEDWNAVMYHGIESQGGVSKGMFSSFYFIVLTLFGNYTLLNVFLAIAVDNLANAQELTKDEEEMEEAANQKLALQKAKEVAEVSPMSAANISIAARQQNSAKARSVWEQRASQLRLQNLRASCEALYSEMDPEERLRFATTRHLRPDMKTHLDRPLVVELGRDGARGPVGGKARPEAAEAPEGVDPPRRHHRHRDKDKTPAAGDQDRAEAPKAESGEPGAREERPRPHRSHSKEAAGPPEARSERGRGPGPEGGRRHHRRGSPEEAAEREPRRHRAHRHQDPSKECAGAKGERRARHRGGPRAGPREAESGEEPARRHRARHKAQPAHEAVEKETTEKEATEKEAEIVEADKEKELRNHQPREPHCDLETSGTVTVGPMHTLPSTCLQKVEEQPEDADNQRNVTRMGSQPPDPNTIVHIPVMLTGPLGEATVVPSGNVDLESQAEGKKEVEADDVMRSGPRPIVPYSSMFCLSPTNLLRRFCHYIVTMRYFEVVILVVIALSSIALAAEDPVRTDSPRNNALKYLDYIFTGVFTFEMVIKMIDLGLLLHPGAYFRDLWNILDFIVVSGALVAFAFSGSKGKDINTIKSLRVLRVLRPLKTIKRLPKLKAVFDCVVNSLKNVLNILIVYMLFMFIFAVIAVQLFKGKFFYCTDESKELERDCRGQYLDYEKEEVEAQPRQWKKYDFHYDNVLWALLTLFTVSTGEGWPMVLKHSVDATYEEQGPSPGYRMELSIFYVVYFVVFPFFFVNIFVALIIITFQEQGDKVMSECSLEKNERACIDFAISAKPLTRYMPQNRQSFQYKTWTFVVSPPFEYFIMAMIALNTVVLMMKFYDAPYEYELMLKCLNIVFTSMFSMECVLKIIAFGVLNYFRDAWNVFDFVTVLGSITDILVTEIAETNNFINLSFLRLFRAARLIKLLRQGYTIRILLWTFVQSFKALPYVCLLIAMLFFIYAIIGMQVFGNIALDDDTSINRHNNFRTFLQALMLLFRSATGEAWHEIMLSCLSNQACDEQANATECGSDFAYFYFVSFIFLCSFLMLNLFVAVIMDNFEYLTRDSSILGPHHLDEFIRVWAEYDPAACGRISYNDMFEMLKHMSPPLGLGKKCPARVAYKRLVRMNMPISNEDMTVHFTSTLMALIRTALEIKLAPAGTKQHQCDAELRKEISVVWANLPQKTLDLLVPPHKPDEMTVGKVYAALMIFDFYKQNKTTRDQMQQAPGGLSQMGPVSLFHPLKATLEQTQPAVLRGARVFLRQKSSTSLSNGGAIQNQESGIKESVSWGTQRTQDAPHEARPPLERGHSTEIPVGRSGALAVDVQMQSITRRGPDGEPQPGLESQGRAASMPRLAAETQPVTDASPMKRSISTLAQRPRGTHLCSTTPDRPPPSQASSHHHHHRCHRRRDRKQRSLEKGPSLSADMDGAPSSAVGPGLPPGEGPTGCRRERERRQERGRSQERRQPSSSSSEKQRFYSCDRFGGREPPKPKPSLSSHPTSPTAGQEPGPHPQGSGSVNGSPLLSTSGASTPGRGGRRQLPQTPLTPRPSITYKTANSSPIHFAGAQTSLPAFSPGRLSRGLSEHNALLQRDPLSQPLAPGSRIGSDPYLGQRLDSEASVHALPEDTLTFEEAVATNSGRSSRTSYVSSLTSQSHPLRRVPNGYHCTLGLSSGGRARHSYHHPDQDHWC

Rattus norvegicus [6] = test: Normalized AUC in rat whole blood at 3 mg/kg, po; type: ADME, organism-based; set-up: dose 3 mg/kg, route oral; conditions: in vivo
In short: (§3)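 Rats dosed 3 mg/kg orally and 1 mg/kg intravenously; PK parameters derived from whole-blood concentrations. Normalized oral AUC given in μM·h·kg/mg, clearance in mL/min/kg, plus half-life and oral bioavailability.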

Rattus norvegicus [7] = test: Normalized AUC in rat whole blood assessed as 3-(trifluoromethyl)-benzenesulfonamide level at 3 mg/kg, po; type: ADME, organism-based; set-up: dose 3 mg/kg, route oral; conditions: in vivo
In short: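 Rats given a single 3 mg/kg oral dose of parent; whole-blood levels of parent and sulfonamide metabolite followed over time, n = 2 rats. Metabolite AUC normalized to dose (μM·h·kg/mg).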

[8] = biological target: T2, Nuclear receptor subfamily 1 group I member 2 (Homo sapiens, UniProt O75469); test: Activation of PXR (unknown origin)
T2 sequence (O75469 whole entry): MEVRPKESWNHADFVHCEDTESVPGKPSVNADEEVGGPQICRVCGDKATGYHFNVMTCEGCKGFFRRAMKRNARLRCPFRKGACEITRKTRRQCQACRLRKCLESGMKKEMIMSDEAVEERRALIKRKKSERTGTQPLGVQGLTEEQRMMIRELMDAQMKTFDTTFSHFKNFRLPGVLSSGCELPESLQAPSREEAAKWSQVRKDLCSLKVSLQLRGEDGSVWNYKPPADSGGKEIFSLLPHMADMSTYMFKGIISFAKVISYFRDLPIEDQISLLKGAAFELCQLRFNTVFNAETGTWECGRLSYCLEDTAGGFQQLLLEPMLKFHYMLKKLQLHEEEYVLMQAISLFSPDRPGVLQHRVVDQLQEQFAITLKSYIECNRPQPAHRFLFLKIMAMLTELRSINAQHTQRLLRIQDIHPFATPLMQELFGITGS

CYP3A4 = CYP3A4 (Homo sapiens, UniProt P08684); test: Inhibition of CYP3A4 (unknown origin) at 10 uM relative to control; type: ADME
hERG (KCNH2) = hERG (KCNH2) (Homo sapiens, UniProt Q12809); test: Displacement of [35S]MK-499 from human ERG at 10 uM relative to control; conditions: probe [35S]MK-499
In short: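 hERG binding assessed by displacement of [35S]MK-499; percent inhibition at 10 μM test compound.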

[9] = biological target: T1, Voltage-dependent N-type calcium channel subunit alpha-1B; test: Inhibition of Cav2.2-mediated calcium influx in HEK cells at 10 uM by FLIPR assay relative to control; type: cell-based; conditions: HEK293, 1 uM, in the assay text read “at 1 uM” for “at 10 uM”; in short: as §2
Target sequence in this assay (Q00975 whole entry, looked up): as the sequence (Q00975 whole entry) above

MDR1 (ABCB1) = MDR1 (ABCB1) (Homo sapiens, UniProt P08183); test: Activity at human MDR1 expressed in MDCK2 cells assessed as apparent permeability by LC/MS/MS analysis; type: ADME, cell-based, MDCK-II; conditions: MDCK-MDR1
[10] = Clearance in rat at 3 mg/kg, po and 1 mg/kg, iv; type: ADME, organism-based; conditions: in vivo; in short: as §3
Rattus norvegicus [11] = test: Antinociceptive activity in rat inflammatory pain model assessed as reversal of CFA-induced mechanical allodynia at 10 mg/kg, po after 1 hr; type: functional
In short: (§4)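 Rats given intraplantar complete Freund's adjuvant in the hind paws to induce inflammatory pain; mechanical allodynia assessed 1 and 3 h after a single oral dose. Percent reversal per rat calculated as (postdose − predose)/(preinjury − predose), averaged over n = 6 rats.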

Rattus norvegicus [12] = test: Antinociceptive activity in rat inflammatory pain model assessed as reversal of CFA-induced mechanical allodynia at 10 mg/kg, po after 3 hrs; type: functional; in short: as §4
Cytochrome P450 3A4 = Cytochrome P450 3A4 (Homo sapiens, UniProt P08684); test: Inhibition of CYP3A4 (unknown origin); type: ADME
[13] = Oral bioavailability in rat at 3 mg/kg; type: ADME, organism-based; conditions: in vivo; in short: as §3
[14] = Fraction unbound in 100% rat plasma; type: ADME, cell-free
In short: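 Unbound fraction measured in 100% rat plasma.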

Rattus norvegicus [15] = test: Antinociceptive activity in rat inflammatory pain model assessed as reversal of CFA-induced mechanical allodynia at 30 mg/kg, po after 3 hrs; type: functional; in short: as §4
Rattus norvegicus [16] = test: Antinociceptive activity in rat inflammatory pain model assessed as reversal of CFA-induced mechanical allodynia at 30 mg/kg, po after 1 hr; type: functional; in short: as §4

Sequence of CYP3A4 (P08684 whole entry): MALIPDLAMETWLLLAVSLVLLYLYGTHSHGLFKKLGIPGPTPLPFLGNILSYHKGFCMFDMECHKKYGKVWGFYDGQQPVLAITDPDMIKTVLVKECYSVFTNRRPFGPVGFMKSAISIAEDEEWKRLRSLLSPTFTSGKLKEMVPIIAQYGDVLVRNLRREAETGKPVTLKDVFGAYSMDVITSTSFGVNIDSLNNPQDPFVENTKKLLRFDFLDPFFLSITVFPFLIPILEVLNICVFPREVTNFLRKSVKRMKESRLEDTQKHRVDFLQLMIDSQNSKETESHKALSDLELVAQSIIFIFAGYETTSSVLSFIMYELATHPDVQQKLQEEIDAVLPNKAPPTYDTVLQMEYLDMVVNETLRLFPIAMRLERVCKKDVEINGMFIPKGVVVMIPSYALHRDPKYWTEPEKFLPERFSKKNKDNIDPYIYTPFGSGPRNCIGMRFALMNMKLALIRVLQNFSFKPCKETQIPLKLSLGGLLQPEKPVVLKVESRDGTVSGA
Sequence of hERG (KCNH2) (Q12809 whole entry): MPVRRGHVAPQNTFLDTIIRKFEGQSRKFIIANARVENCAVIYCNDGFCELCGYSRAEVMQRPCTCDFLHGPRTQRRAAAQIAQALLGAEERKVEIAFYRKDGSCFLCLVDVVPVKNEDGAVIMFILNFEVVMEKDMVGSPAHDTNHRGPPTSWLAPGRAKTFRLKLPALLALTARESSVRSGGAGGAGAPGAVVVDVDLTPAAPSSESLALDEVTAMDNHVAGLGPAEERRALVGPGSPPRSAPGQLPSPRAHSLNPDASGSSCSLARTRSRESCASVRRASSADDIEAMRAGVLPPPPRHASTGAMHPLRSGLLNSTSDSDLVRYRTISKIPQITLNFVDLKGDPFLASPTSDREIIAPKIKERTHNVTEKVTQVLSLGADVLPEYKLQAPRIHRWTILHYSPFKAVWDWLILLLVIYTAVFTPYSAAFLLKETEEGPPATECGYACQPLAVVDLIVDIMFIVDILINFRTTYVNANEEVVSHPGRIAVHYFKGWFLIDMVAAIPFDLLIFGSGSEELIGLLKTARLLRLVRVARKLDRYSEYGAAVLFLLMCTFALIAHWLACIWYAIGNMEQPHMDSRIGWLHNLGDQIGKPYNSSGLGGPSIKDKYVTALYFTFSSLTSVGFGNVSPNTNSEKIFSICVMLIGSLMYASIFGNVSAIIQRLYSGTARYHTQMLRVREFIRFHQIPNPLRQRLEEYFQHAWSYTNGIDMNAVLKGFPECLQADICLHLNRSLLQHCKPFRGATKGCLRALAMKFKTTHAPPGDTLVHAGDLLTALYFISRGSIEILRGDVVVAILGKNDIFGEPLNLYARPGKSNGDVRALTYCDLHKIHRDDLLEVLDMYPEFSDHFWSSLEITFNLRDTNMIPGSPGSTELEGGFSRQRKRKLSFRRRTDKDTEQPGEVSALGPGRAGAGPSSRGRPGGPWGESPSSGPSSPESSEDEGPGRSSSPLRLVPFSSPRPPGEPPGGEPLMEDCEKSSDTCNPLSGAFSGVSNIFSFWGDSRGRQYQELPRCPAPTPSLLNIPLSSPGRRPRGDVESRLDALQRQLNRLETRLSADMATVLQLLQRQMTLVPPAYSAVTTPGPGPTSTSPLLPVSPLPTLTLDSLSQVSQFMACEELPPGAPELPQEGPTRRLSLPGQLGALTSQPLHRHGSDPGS
Sequence of Cytochrome P450 3A4 (P08684 whole entry): as the sequence (P08684 whole entry) above

CS(=O)(=O)c1ccc(C(=O)N2CC(N(C3CC3)S(=O)(=O)c3cccc(C(F)(F)F)c3)C2)c(C(F)(F)F)c1
remaining at 1 h, 10 µM [1]: 78% | remaining at 1 h, 10 µM [2]: 72% | Drug metabolism (Liver microsome [3]): 0.04 µM | Drug metabolism (Liver microsome [4]): 0.45 µM | IC50 [5]: 270 nM

C[C@H]1[C@H](N(C2CC2)S(=O)(=O)c2cccc(C(F)(F)F)c2)CN1C(=O)c1ccc(S(C)(=O)=O)cc1Cl (racemic)
remaining at 1 h, 10 µM [1]: 5.3% | remaining at 1 h, 10 µM [2]: 4.7% | Drug metabolism (Liver microsome [3]): 0.11 µM | AUC/dose (Rattus norvegicus [6]): 0.017 µM·kg·h/mg | Drug metabolism (Liver microsome [4]): 0.83 µM | IC50 [5]: 48 nM | AUC/dose (Rattus norvegicus [7]): 64 µM·kg·h/mg

CS(=O)(=O)c1cc(C#N)ccc1C(=O)N1CCC(N(C2CC2)S(=O)(=O)c2cccc(C(F)(F)F)c2)CC1
EC50 [8]: 8400 nM | inhibition at 10 µM (CYP3A4): 86% | IC50 [5]: 450 nM | inhibition at 10 µM (hERG (KCNH2)): 66%

CS(=O)(=O)c1ccc(C#N)cc1C(=O)N1CCC(N(C2CC2)S(=O)(=O)c2cccc(C(F)(F)F)c2)CC1
EC50 [8]: 5000 nM | inhibition at 10 µM (CYP3A4): 59% | IC50 [5]: 670 nM | inhibition at 10 µM (hERG (KCNH2)): 41%

C[C@@H]1[C@H](N(C2CC2)S(=O)(=O)c2cccc(C(F)(F)F)c2)CN1C(=O)c1cc(F)ccc1S(C)(=O)=O (racemic)
IC50 [5]: 380 nM

CS(=O)(=O)c1cc(C(F)(F)F)ccc1C(=O)N1CCC2(CCN(S(=O)(=O)c3cccc(C(F)(F)F)c3)CC2)C1
remaining at 1 h, 10 µM [1]: 8.5% | remaining at 1 h, 10 µM [2]: 12% | AUC/dose (Rattus norvegicus [6]): 0.022 µM·kg·h/mg | IC50 [5]: 72 nM | AUC/dose (Rattus norvegicus [7]): 218 µM·kg·h/mg

CS(=O)(=O)c1ccc(C(=O)N2CCC(CS(=O)(=O)c3cccc(C(F)(F)F)c3)CC2)c(OC(F)(F)F)c1
IC50 [5]: 360 nM

CN(C1CCN(C(=O)c2ccccc2S(C)(=O)=O)CC1)S(=O)(=O)c1cccc(C(F)(F)F)c1
remaining at 1 h, 10 µM [1]: 26% | remaining at 1 h, 10 µM [2]: 18% | Drug metabolism (Liver microsome [3]): 0.08 µM | Drug metabolism (Liver microsome [4]): 0.95 µM | IC50 [5]: 460 nM

CS(=O)(=O)c1ccc(C(=O)N2CCC(N(C3CC3)S(=O)(=O)c3cccc(C(F)(F)F)c3)CC2)c(Cl)c1
EC50 [8]: 10800 nM | inhibition at 10 µM (CYP3A4): 78% | IC50 [5]: 290 nM | inhibition at 10 µM (hERG (KCNH2)): 32%

CS(=O)(=O)c1ccc(C(=O)N2CCC(N(C3CC3)S(=O)(=O)c3cccc(C(F)(F)F)c3)CC2)c(C(F)(F)F)c1
EC50 [8]: 2800 nM | inhibition at 10 µM (CYP3A4): 75% | IC50 [5]: 21 nM | inhibition at 10 µM (hERG (KCNH2)): 58%

CS(=O)(=O)c1ccc(C(=O)N2CCC(N(C(=O)c3cccc(C(F)(F)F)c3)C3CC3)CC2)c(OC(F)(F)F)c1
inhibition [9]: 48%

CC(C1CCN(C(=O)c2ccc(S(C)(=O)=O)cc2OC(F)(F)F)CC1)S(=O)(=O)c1cccc(C(F)(F)F)c1 (stereo in doubt; 30 en-2)
IC50 [5]: 370 nM

CS(=O)(=O)c1ccc(F)cc1C(=O)N1CC(N(C2CC2)S(=O)(=O)c2cccc(C(F)(F)F)c2)C1
IC50 [5]: 970 nM

CC(C)(C1CCN(C(=O)c2cc(F)ccc2S(C)(=O)=O)CC1)S(=O)(=O)c1cccc(C(F)(F)F)c1
remaining at 1 h, 10 µM [1]: 64% | remaining at 1 h, 10 µM [2]: 68% | EC50 [8]: 2500 nM | Papp (MDR1 (ABCB1)): 35 ×10⁻⁶ cm/s | clearance [10]: 29 mL/min/kg | AUC/dose (Rattus norvegicus [6]): 0.27 µM·kg·h/mg | Efficacy (Rattus norvegicus [11]): 36% | Efficacy (Rattus norvegicus [12]): 49% | IC50 (Cytochrome P450 3A4): 10000 nM | bioavailability [13]: 24% | IC50 [5]: 510 nM | fraction unbound [14]: 0.068 | Efficacy (Rattus norvegicus [15]): 54% | Efficacy (Rattus norvegicus [16]): 57%

NS(=O)(=O)c1cccc(C(F)(F)F)c1
clearance [10]: 0.31 mL/min/kg | AUC/dose (Rattus norvegicus [6]): 111 µM·kg·h/mg | bioavailability [13]: 46% | IC50 [5]: > 10000 nM | Efficacy (Rattus norvegicus [15]): 44% | Efficacy (Rattus norvegicus [16]): 53%
